Experimental data reported in ChEMBL document CHEMBL4130482, “Synthesis and Antimicrobial Evaluation of Fire Ant Venom Alkaloid Based 2-Methyl-6-alkyl-Δ1,6-piperideines” (J Nat Prod, 2017).
Converted amounts (≈) assume the structure as drawn. The source made the active and inactive calls. The calls are words filed in the database; no cut-off is given here.

Columns and labels:
Candida albicans [1] = assay: Antimicrobial activity against Candida albicans ATCC 90028 after 48 hrs by CLSI method; format: functional, organism-based
Procedure, shortened: (§1)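 Antifungal susceptibility was tested by a modified CLSI (formerly NCCLS) broth method. Strains were C. neoformans ATCC 90113, C. albicans ATCC 90028, and A. fumigatus ATCC 204305, obtained from ATCC. Amphotericin B served as the positive control.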

Pseudomonas aeruginosa = assay: Antimicrobial activity against Pseudomonas aeruginosa ATCC 2108 at 20 ug/ml by CLSI method; format: functional, organism-based
Leishmania donovani [2] = assay: Antileishmanial activity against promastigote form of Leishmania donovani after 72 hrs by Alamar blue assay; format: functional, organism-based
Procedure, shortened: (§2)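 Alamar Blue viability assay on L. donovani promastigotes, axenic amastigotes, THP1-cell amastigotes, and T. brucei trypomastigotes. Organisms at 2 × 10^6 cells/mL were exposed to serially diluted compounds for 72 h at 26 °C. IC50 and IC90 were determined. Test compounds were run up to 10 μg/mL. Values are means with standard deviations from two independent experiments, each in duplicate.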

Leishmania donovani [3] = assay: Antileishmanial activity against amastigote form of Leishmania donovani infected in human THP1 cells after 72 hrs by Alamar blue assay; format: functional, organism-based; conditions: THP-1, 72 h; procedure, shortened: as §2
THP-1 = assay: (§3) Cytotoxicity against human THP1 cells; format: cell-based; conditions: Homo sapiens, THP-1
Procedure, shortened: (§4)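 Human THP-1 cells were exposed to test compounds at up to 10 μg/mL. Values are from two independent experiments, each with two replicates.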

[4] = as §3; format: cell-based, THP-1; conditions: human, THP-1 cells; procedure, shortened: as §4
Cryptococcus neoformans = assay: Antimicrobial activity against Cryptococcus neoformans ATCC 90113 after 72 hrs by CLSI method; format: functional, organism-based; conditions: ATCC 90113, 72 h; procedure, shortened: as §1
Staphylococcus aureus = assay: Antimicrobial activity against methicillin-resistant Staphylococcus aureus ATCC 1708 at 20 ug/ml by CLSI method; format: functional, organism-based
Leishmania donovani [5] = assay: Antileishmanial activity against […] amastigote form of Leishmania donovani after 72 hrs by Alamar blue assay; format: functional, organism-based; procedure, shortened: as §2
Trypanosoma brucei = assay: Antitrypanosomal activity against trypomastigote form of Trypanosoma brucei after 72 hrs by Alamar blue assay; format: functional, organism-based; procedure, shortened: as §2
Enterococcus faecium [6] = assay: Antimicrobial activity against vancomycin-resistant Enterococcus faecium ATCC 700221 at 20 ug/ml by CLSI method; format: functional, organism-based
Aspergillus fumigatus = assay: Antimicrobial activity against Aspergillus fumigatus ATCC 204305 at 20 ug/ml after 48 hrs by CLSI method; format: functional, organism-based
Escherichia coli = assay: Antimicrobial activity against Escherichia coli ATCC 2452 at 20 ug/ml by CLSI method; format: functional, organism-based
Candida albicans [7] = assay: Antimicrobial activity against Candida albicans ATCC 90028 at 20 ug/ml after 48 hrs by CLSI method; format: functional, organism-based
Enterococcus faecium [8] = assay: Antimicrobial activity against vancomycin-resistant Enterococcus faecium ATCC 700221 by CLSI method; format: functional, organism-based
Procedure, shortened: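 VRE E. faecium ATCC 700221 strain, tested by a modified CLSI susceptibility method. Methicillin and vancomycin served as positive controls. The read-outs were 50% growth inhibition (IC50) and minimum inhibitory concentration (MIC).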

Enterococcus faecium [9] = assay: Antimicrobial activity against vancomycin-resistant Enterococcus faecium ATCC 700221 at 2 ug/ml by CLSI method; format: functional, organism-based

SMILES | IC50 (Candida albicans [1]; ATCC 90028, 48 h) | Activity (Pseudomonas aeruginosa) | IC50 (Leishmania donovani [2]) | IC90 (Leishmania donovani [2]) | IC50 (Leishmania donovani [3]) | IC90 (Leishmania donovani [3]) | IC50 (THP-1) | IC90 [4] | IC50 (Cryptococcus neoformans) | MIC (Cryptococcus neoformans) | Activity (Staphylococcus aureus) | IC50 (Leishmania donovani [5]) | IC90 (Leishmania donovani [5]) | IC50 (Trypanosoma brucei) | IC90 (Trypanosoma brucei) | Activity (Enterococcus faecium [6]) | Activity (Aspergillus fumigatus) | Activity (Escherichia coli) | MIC (Candida albicans [1]; ATCC 90028, 48 h) | further results
CCCCCCCCCCCCCCC1=NC(C)CCC1 (configuration not stated) | 17.1 µg/mL (≈ 58.3 µM) | inactive | 6.7 µg/mL (≈ 22.8 µM) | 9 µg/mL (≈ 30.7 µM) | 3.4 µg/mL (≈ 11.6 µM) | 8.8 µg/mL (≈ 30 µM) | > 10 µg/mL | > 10 µg/mL | 8.3 µg/mL (≈ 28.3 µM) | 13.3 µg/mL (≈ 45.3 µM) | inactive | > 10 µg/mL | > 10 µg/mL | 4 µg/mL (≈ 13.6 µM) | 6.8 µg/mL (≈ 23.2 µM) | inactive | inactive | inactive |  | MIC (Candida albicans [1]): inactive
NCCCC(N)(C(=O)O)C(F)F (configuration not stated) [EFLORNITHINE] |  |  |  |  |  |  |  |  |  |  |  |  |  | 6.1 µg/mL (≈ 33.5 µM) | 12.1 µg/mL (≈ 66.4 µM) |  |  |  |  | 
CCCCCCCCCCCCCCCCC1=NC(C)CCC1 (configuration not stated) |  | inactive | 5 µg/mL (≈ 15.5 µM) | 8.3 µg/mL (≈ 25.8 µM) | > 10 µg/mL | > 10 µg/mL | > 10 µg/mL | > 10 µg/mL | 9.9 µg/mL (≈ 30.8 µM) | 20 µg/mL (≈ 62.2 µM) | inactive | > 10 µg/mL | > 10 µg/mL | 3.5 µg/mL (≈ 10.9 µM) | 6.5 µg/mL (≈ 20.2 µM) | inactive | inactive | inactive |  | Activity (Candida albicans [7]): inactive
CCCCCCCCCCCCCCCC1=NC(C)CCC1 (configuration not stated) | 12.4 µg/mL (≈ 40.3 µM) | inactive | 5.7 µg/mL (≈ 18.5 µM) | 7.9 µg/mL (≈ 25.7 µM) | 3.1 µg/mL (≈ 10.1 µM) | > 10 µg/mL | > 10 µg/mL | > 10 µg/mL | 6.6 µg/mL (≈ 21.5 µM) | 10 µg/mL (≈ 32.5 µM) | inactive | > 10 µg/mL | > 10 µg/mL | 2.7 µg/mL (≈ 8.78 µM) | 3.6 µg/mL (≈ 11.7 µM) |  | inactive | inactive | 20 µg/mL (≈ 65 µM) | IC50 (Enterococcus faecium [8]): 19.4 µg/mL (≈ 63.1 µM); MIC (Enterococcus faecium [8]): 20 µg/mL (≈ 65 µM)
C[C@@H]1[C@H](O)[C@@H](C)/C=C/C=C/C=C/C=C/C=C/C=C/C=C/[C@H](O[C@@H]2O[C@H](C)[C@@H](O)[C@H](N)[C@@H]2O)C[C@@H]2O[C@](O)(C[C@@H](O)C[C@@H](O)[C@H](O)CC[C@@H](O)C[C@@H](O)CC(=O)O[C@H]1C)C[C@H](O)[C@H]2C(=O)O [AMPHOTERICIN B] | < 0.1 µg/mL |  | 0.2 µg/mL (≈ 0.216 µM) | 0.5 µg/mL (≈ 0.541 µM) | 0.2 µg/mL (≈ 0.216 µM) | 0.4 µg/mL (≈ 0.433 µM) | > 2 µg/mL | > 2 µg/mL | < 0.1 µg/mL | 0.1 µg/mL (≈ 0.108 µM) |  | 0.9 µg/mL (≈ 0.974 µM) | 1.4 µg/mL (≈ 1.52 µM) |  |  |  |  |  | 0.1 µg/mL (≈ 0.108 µM) | Activity (Enterococcus faecium [9]): inactive
